Measurements from ChEMBL document CHEMBL1128231, “Amphoteric drugs. 3. Synthesis and antiallergic activity of 3-[(5,11-dihydro[1]benzoxepino[4,3-b]pyridin-11-ylidene)piperidino]propionic acid derivatives and related compounds” (J Med Chem, 1995).

What was measured:
[1] = test system: Rattus norvegicus; test: Antiallergic activity was evaluated by inhibitory effect on 48/80-induced lethality in rats at a dose 1 (mg/kg, po); format: functional
Method in brief: (§1)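 Male Wistar rats, 6 weeks old, fasted 24 h, n = 5. Survival beyond 2 h scored all-or-none; percent inhibition of lethality recorded at each oral dose.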

[2] = test system: Rattus norvegicus; test: Antiallergic activity was evaluated by inhibitory effect on compound 48/80-induced lethality in rats at a dose 10 (mg/kg, po); format: functional; method in brief: as §1
[3] = Octanol-buffer partition coefficient determined by dividing its equilibrium organic concentration by its aqueous concentration; format: physicochemical; settings: octanol/water
Method in brief: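 Sample dissolved at 10 µg/mL in Sørensen buffer pH 7.4; equal volumes buffer and 1-octanol shaken 24 h at 25 °C, centrifuged. Each phase quantified by HPLC (UV 254 nm, ODS column, 0.03 M phosphate pH 3.0–CH3CN 7:3). PCoct = organic/aqueous equilibrium concentration.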

[4] = molecular target: Histamine H1 receptor (Mus musculus) (UniProt P70174); test: Ex vivo inhibition of [3H]mepyramine binding to mouse brain membrane H1 receptor after oral administration; format: functional, organism-based
Chain of Histamine H1 receptor (Mus musculus) (P70174 whole entry): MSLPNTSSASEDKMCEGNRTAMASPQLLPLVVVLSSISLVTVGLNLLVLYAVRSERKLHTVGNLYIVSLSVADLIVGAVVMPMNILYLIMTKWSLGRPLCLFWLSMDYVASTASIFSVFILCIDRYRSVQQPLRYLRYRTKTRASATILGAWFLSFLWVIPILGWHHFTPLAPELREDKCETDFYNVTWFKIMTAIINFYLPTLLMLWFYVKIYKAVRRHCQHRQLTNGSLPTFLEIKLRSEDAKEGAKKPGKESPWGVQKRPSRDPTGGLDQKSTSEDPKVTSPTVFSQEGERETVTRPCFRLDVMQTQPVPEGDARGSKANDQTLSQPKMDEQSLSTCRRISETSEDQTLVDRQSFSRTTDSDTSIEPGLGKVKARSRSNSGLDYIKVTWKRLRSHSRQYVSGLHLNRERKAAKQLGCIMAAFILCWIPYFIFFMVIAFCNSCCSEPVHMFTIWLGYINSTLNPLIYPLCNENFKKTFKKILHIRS
Method in brief: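 Male ICR mice (6 weeks, starved 24 h) dosed orally with compound or vehicle; brain taken 1 h later and homogenized in 40 volumes 50 mM phosphate buffer pH 7.4. Membranes incubated with [3H]mepyramine (final 2 nM), 25 °C, 30 min; filtered, scintillation counted.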

[5] = test system: Mus musculus; test: Inhibitory effect on histamine-induced increase in vascular permeability in mice upon oral administration; format: functional
Method in brief: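 Male ICR mice (6 weeks, starved 20 h) dosed orally; 1 h later, under light ether, intradermal histamine dihydrochloride 2.5 µg/site plus saline after iv 0.2 mL 1% Evans blue. Killed 30 min later; extravasated dye extracted and assayed. ED50 from log-logit dose–percent inhibition, least squares, with 95% confidence limits.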

[6] = test system: Mus musculus; test: Tested for Hexobarbital-induced anesthesia in mice by measuring dose which produced 50% increase of the sleeping time upon oral administration; format: functional; settings: read-out: ID50 (the source's name)
Method in brief: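 Male ICR mice (5 weeks, starved 20–24 h) dosed orally; 1 h later hexobarbital 80 mg/kg ip. Sleeping time = duration of loss of righting reflex; responders show >50% increase over controls. ID50 from number responding at each dose by Litchfield–Wilcoxon, with 95% confidence limits.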

[7] = test system: Rattus norvegicus; test: Antiallergic activity was evaluated by inhibitory effect on 48/80-induced lethality in rats at a dose 0.1 (mg/kg, po); format: functional; method in brief: as §1
[8] = Selectivity as the ratio of ID50 value to that of ED50 value in mice.; format: functional
Method in brief: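 Ratio B/A: B = oral ID50 for ex vivo [3H]mepyramine binding in mouse brain membranes (1 h post-dose); A = oral ED50 against histamine-induced skin vascular permeability in mice.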

[9] = species: Cavia porcellus; test: animal or person; settings: po, 8 h, read-out: Inhibition
[10] = test system: Rattus norvegicus; test: Antiallergic activity was evaluated by inhibitory effect on compound 48/80-induced lethality in rats at a dose 0.01 (mg/kg, po); format: functional; method in brief: as §1
[11] = test system: Cavia porcellus; test: Histamine induced in lethality in guinea pigs at 8 hr after oral dose of 0.3 mg/kg; format: functional
Method in brief: (§2)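 Male Hartley guinea pigs, 6 weeks old, fasted 24 h, n = 10, dosed orally. Eight hours later histamine dihydrochloride given iv at a lethal dose of 1 mg/kg. Survival beyond 30 min scored all-or-none; percent inhibition of lethality reported.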

[12] = test system: Cavia porcellus; test: Histamine induced in lethality in guinea pigs at 8 hr after oral dose of 0.02 mg/kg; format: functional; method in brief: as §2

Row | SMILES | Inhibition [1] [%] | Inhibition [2] [%] | ID50 [4] [mg/kg] | ED50 [5] [mg/kg] | Inhibition [7] [%] | Selectivity [8] | Inhibition [10] [%] | other results
1 | O=C(O)CCN1CCC(=C2c3cccc([N+](=O)[O-])c3OCc3cccnc32)CC1 | 0 | 60 |  |  |  |  |  | 
2 | O=C(O)CCN1CCC(=C2c3ccccc3OCc3cccnc32)CC1 | 100 |  | 19 | 0.012 | 0 | 1600 |  | PCoct [3]: 0.52; ED50 [6]: > 100 mg/kg
3 | Cc1ccc(/C(=C\CN2CCCC2)c2cccc(/C=C/C(=O)O)n2)cc1 [ACRIVASTINE] |  |  | > 300 | 0.63 |  | >480 |  | ED50 [2]: 3.3 mg/kg; inhibition in vivo at 0.16 mg/kg [9]: 0%
4 | O=C(O)CCN1CCC(=C2c3cccc(F)c3OCc3cccnc32)CC1 | 100 |  |  |  | 20 |  | 0 | 
5 | COc1ccc2c(c1)OCc1cccnc1C2=C1CCN(CCC(=O)O)CC1 | 20 | 100 |  |  | 0 |  |  | 
6 | O=C(O)CCN1CCC(=C2c3ccc(Br)cc3OCc3cccnc32)CC1 | 60 | 100 |  |  | 40 |  | 0 | 
7 | Cc1ccc2c(c1)OCc1cccnc1C2=C1CCN(CCC(=O)O)CC1 | 40 | 100 |  |  | 20 |  | 0 | 
8 | CN1CCC(=C2c3ccccc3OCc3cccnc32)CC1 | 100 |  | 0.2 | 0.011 | 0 | 18 |  | PCoct [3]: 28.4; ED50 [6]: > 100 mg/kg
9 | CCOC(=O)N1CCC(=C2c3ccc(Cl)cc3CCc3cccnc32)CC1 [LORATADINE] |  |  |  | 0.21 |  |  |  | inhibition in vivo at 0.3 mg/kg [11]: 80%
10 | O=C(O)CCN1CCC(=C2c3ccc(F)cc3OCc3cccnc32)CC1 | 100 |  | 14 | 0.025 | 40 | 560 | 0 | ED50 [2]: 0.29 mg/kg; inhibition in vivo at 0.3 mg/kg [11]: 90%
11 | O=C(O)CCN1CCC(=C2c3ccc(Cl)cc3OCc3ncccc32)CC1 | 100 |  |  |  | 80 |  | 40 | 
12 | O=C(O)CCN1CCC(=C2c3cc([N+](=O)[O-])ccc3OCc3cccnc32)CC1 | 20 | 80 |  |  | 0 |  |  | 
13 | O=C(O)CCN1CCC(=C2c3cc(F)ccc3OCc3ncccc32)CC1 | 100 |  |  |  | 60 |  | 0 | 
14 | CN1CCC(=C2c3ccccc3CC(=O)c3sccc32)CC1 [KETOTIFEN] |  |  | 0.65 | 0.23 |  | 2.8 |  | inhibition in vivo at 0.02 mg/kg [12]: 10%
15 | O=C(O)CCN1CCC(=C2c3cc(C(=O)O)ccc3OCc3cccnc32)CC1 | 0 | 20 |  |  |  |  |  | 
16 | O=C(O)CCN1CCC(=C2c3ccc(Cl)cc3OCc3cccnc32)CC1 | 80 | 100 |  |  | 0 |  |  | 

Row | SMILES | Inhibition [1] [%] | Inhibition [2] [%] | ID50 [4] [mg/kg] | ED50 [5] [mg/kg] | Inhibition [7] [%] | Selectivity [8] | Inhibition [10] [%] | other results
17 | CN1CCC(=C2c3ccccc3OCc3ncccc32)CC1 | 100 |  | 0.49 | 0.025 | 0 | 20 |  | PCoct [3]: 54.3; ED50 [6]: 9.9 mg/kg
18 | O=C(O)CCN1CCC(=C2c3cccc(Cl)c3OCc3cccnc32)CC1 | 60 | 100 |  |  | 0 |  |  | 
19 | Cc1ccc2c(c1)OCc1ncccc1C2=C1CCN(CCC(=O)O)CC1 | 60 | 100 |  |  | 20 |  | 0 | 
20 | COc1ccc2c(c1)OCc1ncccc1C2=C1CCN(CCC(=O)O)CC1 | 100 |  |  |  | 40 |  | 0 | 
21 | O=C(O)CCN1CCC(=C2c3cc(Cl)ccc3OCc3cccnc32)CC1 | 100 |  |  |  | 0 |  |  | 
22 | CC(CN1CCC(=C2c3ccc(F)cc3OCc3cccnc32)CC1)C(=O)O (configuration not stated) | 100 |  | 2.3 | 0.011 | 60 | 210 | 20 | 
23 | CC(=O)c1ccc2c(c1)C(=C1CCN(CCC(=O)O)CC1)c1ncccc1CO2 | 20 | 100 |  |  | 0 |  |  | 
24 | CC(CC(=O)O)N1CCC(=C2c3ccc(F)cc3OCc3cccnc32)CC1 (configuration not stated) | 0 | 100 |  |  |  |  |  | 
25 | O=C(O)CCN1CCC(=C2c3ccc(F)cc3OCc3ncccc32)CC1 |  |  | 2.5 | 0.0037 | 100 | 680 | 40 | ED50 [2]: 0.034 mg/kg; inhibition in vivo at 0.3 mg/kg [11]: 60%
26 | COc1ccc2c(c1)C(=C1CCN(CCC(=O)O)CC1)c1ncccc1CO2 | 60 | 80 |  |  | 20 |  | 0 | 
27 | CC(CN1CCC(=C2c3ccc(F)cc3OCc3ncccc32)CC1)C(=O)O (configuration not stated) |  |  |  |  | 100 |  | 20 | 
28 | O=C(O)CCN1CCC(=C2c3cc(F)ccc3OCc3cccnc32)CC1 | 20 | 100 |  |  | 0 |  |  | 
29 | O=C(O)CCN1CCC(=C2c3ccccc3COc3ccccc32)CC1 | 100 |  | 0.062 | 0.0038 | 60 | 16 | 20 | PCoct [3]: 9.66; ED50 [6]: 16 mg/kg
30 | O=C(O)CCN1CCC(=C2c3ccccc3OCc3ncccc32)CC1 | 100 |  | 3.4 | 0.01 | 40 | 340 | 0 | PCoct [3]: 0.56; ED50 [6]: > 100 mg/kg
31 | CN1CCC(=C2c3ccccc3COc3ccccc32)CC1 | 60 | 100 | 0.77 | 0.035 | 0 | 22 |  | ED50 [6]: 0.73 mg/kg
